From ChEMBL document CHEMBL4130545, “Lupane-Type Triterpenes of Phoradendron vernicosum” (J Nat Prod, 2017)

Experiments:
[1] = tested on: HeLa; assay: Cytotoxic activity in human HeLa cells by sulforhodamine B assay; assay type: functional
Method in brief: (§1)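 Cell lines grown in D-MEM with 10% (v/v) FBS, 100 U/mL penicillin G and 100 μg/mL streptomycin at 37 °C, 5% CO2, 95% humidity. Cytotoxicity was measured by the Skehan method. CC50 was taken as the concentration that reduces cell growth by 50%. Docetaxel served as positive control, and each test was run in triplicate.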

[2] = tested on: MCF7; assay: Antiproliferative activity in human MCF7 cells by sulforhodamine B assay; assay type: functional, cell-based
Method in brief: (§2)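 Cells grown in D-MEM with 10% (v/v) FBS, 100 U/mL penicillin G and 100 μg/mL streptomycin, at 37 °C under 5% CO2 and 95% humidity. Cytotoxic and antiproliferative effects were measured by the sulforhodamine B method of Skehan et al. CC50 (cytotoxic) or IC50 (antiproliferative) is the concentration giving 50% growth reduction. Docetaxel was the positive control. Triplicate tests.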

[3] = tested on: Vero; assay: Antiproliferative activity in African green monkey Vero cells by sulforhodamine B assay; assay type: cell-based; settings: Chlorocebus sabaeus; method in brief: as §2
[4] = Cytotoxic activity in African green monkey Vero cells by sulforhodamine B assay; assay type: cell-based; settings: chlorocebus sabaeus; method in brief: as §2
[5] = tested on: MDA-MB-231; assay: Antiproliferative activity in human MDA-MB-231 cells by sulforhodamine B assay; assay type: functional, cell-based; method in brief: as §2
[6] = tested on: DU-145; assay: Cytotoxic activity in human DU145 cells by sulforhodamine B assay; assay type: functional; method in brief: as §1
[7] = tested on: DU-145; assay: Antiproliferative activity in human DU145 cells by sulforhodamine B assay; assay type: functional, cell-based; method in brief: as §2
[8] = tested on: SiHa; assay: Cytotoxic activity in human SiHa cells by sulforhodamine B assay; assay type: functional; method in brief: as §1
[9] = Cytotoxic activity in HEK293 cells by sulforhodamine B assay; assay type: cell-based; settings: human; method in brief: as §2
[10] = tested on: HEp-2; assay: Cytotoxic activity in human Hep2 cells by sulforhodamine B assay; assay type: functional; method in brief: as §1
[11] = tested on: HEK293; assay: Antiproliferative activity in HEK293 cells by sulforhodamine B assay; assay type: cell-based; settings: Homo sapiens; method in brief: as §2
[12] = tested on: KB; assay: Cytotoxic activity in human KB cells by sulforhodamine B assay; assay type: functional; method in brief: as §1
[13] = tested on: SiHa; assay: Antiproliferative activity in human SiHa cells by sulforhodamine B assay; assay type: functional, cell-based; method in brief: as §2
[14] = tested on: MCF7; assay: Cytotoxic activity in human MCF7 cells by sulforhodamine B assay; assay type: functional; method in brief: as §1
[15] = tested on: MDA-MB-231; assay: Cytotoxic activity in human MDA-MB-231 cells by sulforhodamine B assay; assay type: functional; method in brief: as §1
[16] = tested on: HeLa; assay: Antiproliferative activity in human HeLa cells by sulforhodamine B assay; assay type: functional, cell-based; method in brief: as §2
[17] = tested on: HEp-2; assay: Antiproliferative activity in human Hep2 cells by sulforhodamine B assay; assay type: functional, cell-based; method in brief: as §2
[18] = tested on: KB; assay: Antiproliferative activity in human KB cells by sulforhodamine B assay; assay type: functional, cell-based; method in brief: as §2
[19] = Selectivity index, ratio of antiproliferative IC50 for African green monkey Vero cells to antiproliferative IC50 for human MCF7 cells; assay type: toxicity; settings: Vero cells versus MCF7 cells, read-out: Ratio IC50
Method in brief: (§3)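 Selectivity index for harmfulness to normal cells: the normal-cell (Vero or HEK293) CC50 or IC50 over the cancer-cell value from the same assay type. Each value is from sulforhodamine B growth-reduction tests done in triplicate in D-MEM/10% FBS at 37 °C, 5% CO2.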

[20] = Selectivity index, ratio of cytotoxic CC50 for African green monkey Vero cells to cytotoxic CC50 for human MDA-MB-231 cells; assay type: toxicity; settings: Vero cells versus MDA-MB-231 cells, read-out: Selectivity Index; method in brief: as §3
[21] = Selectivity index, ratio of antiproliferative IC50 for African green monkey Vero cells to antiproliferative IC50 for human KB cells; assay type: toxicity; settings: Vero cells versus KB cells, read-out: Ratio IC50; method in brief: as §3
[22] = Selectivity index, ratio of cytotoxic CC50 for African green monkey Vero cells to cytotoxic CC50 for human MCF7 cells; assay type: toxicity; settings: Vero cells versus MCF7 cells, read-out: Selectivity Index; method in brief: as §3
[23] = Selectivity index, ratio of antiproliferative IC50 for African green monkey Vero cells to antiproliferative IC50 for human Hep2 cells; assay type: toxicity; settings: Vero cells versus Hep2 cells, read-out: Ratio IC50; method in brief: as §3
[24] = Selectivity index, ratio of cytotoxic CC50 for African green monkey Vero cells to cytotoxic CC50 for human DU145 cells; assay type: toxicity; settings: Vero cells versus DU145 cells, read-out: Selectivity Index; method in brief: as §3
[25] = Selectivity index, ratio of antiproliferative IC50 for African green monkey Vero cells to antiproliferative IC50 for human SiHa cells; assay type: toxicity; settings: Vero cells versus SiHa cells, read-out: Ratio IC50; method in brief: as §3
[26] = Selectivity index, ratio of cytotoxic CC50 for African green monkey Vero cells to cytotoxic CC50 for human KB cells; assay type: toxicity; settings: Vero cells versus KB cells, read-out: Selectivity Index; method in brief: as §3
[27] = Selectivity index, ratio of cytotoxic CC50 for African green monkey Vero cells to cytotoxic CC50 for human SiHa cells; assay type: toxicity; settings: Vero cells versus SiHa cells, read-out: Selectivity Index; method in brief: as §3
[28] = Selectivity index, ratio of cytotoxic CC50 for African green monkey Vero cells to cytotoxic CC50 for human Hep2 cells; assay type: toxicity; settings: Vero cells versus Hep2 cells, read-out: Selectivity Index
[29] = Selectivity index, ratio of cytotoxic CC50 for African green monkey Vero cells to cytotoxic CC50 for human HeLa cells; assay type: toxicity; settings: Vero cells versus HeLa cells, read-out: Selectivity Index; method in brief: as §3
[30] = Selectivity index, ratio of antiproliferative IC50 for African green monkey Vero cells to antiproliferative IC50 for human HeLa cells; assay type: toxicity; settings: Vero cells versus HeLa cells, read-out: Ratio IC50; method in brief: as §3

| SMILES | CC50 [1] [µM] | IC50 [2] [µM] | IC50 [3] [µM] | CC50 [4] [µM] | IC50 [5] [µM] | CC50 [6] [µM] | IC50 [7] [µM] | CC50 [8] [µM] | CC50 [9] [µM] | CC50 [10] [µM] | IC50 [11] [µM] | CC50 [12] [µM] | IC50 [13] [µM] | CC50 [14] [µM] | CC50 [15] [µM] | IC50 [16] [µM] | IC50 [17] [µM] | IC50 [18] [µM] | selectivity ratio [22] | selectivity ratio [25] | other results |
| --- | --- | --- | --- | --- | --- | --- | --- | --- | --- | --- | --- | --- | --- | --- | --- | --- | --- | --- | --- | --- | --- |
| C=C(C=O)[C@@H]1CC[C@]2(C(=O)O)CC[C@]3(C)[C@H](CC[C@@H]4[C@@]5(C)CC[C@@H](O)[C@](C)(CO)[C@@H]5CC[C@]43C)[C@@H]12 | 182 | > 500 | > 500 | > 500 | 123 | 52.6 | 89.7 | 92.2 | > 500 | > 500 | > 500 | > 500 | 127 | > 500 | 106 | 106 | > 500 | > 500 | – | – | – |
| C=C(C)[C@@H]1CC[C@]2(C(=O)O)CC[C@]3(C)[C@H](CC[C@@H]4[C@@]5(C)CC[C@@H](O)[C@](C)(CO)[C@@H]5CC[C@]43C)[C@@H]12 | 120 to 153 | 48.9 to 500 | > 500 | > 500 | 169 to 500 | 53.1 to 97.2 | > 500 | 20.3 to 110 | 95.8 to 500 | > 500 | 95.5 to 500 | 24.1 to 500 | 57.8 to 500 | 31.7 to 98.5 | 71.2 to 91.1 | > 500 | 75.2 to 500 | 12.5 to 500 | 3 | 1.6 | selectivity ratio [19]: 1.9; selectivity ratio [20]: 1.3; selectivity ratio [21]: 18.3; selectivity ratio [23]: 1.3; selectivity ratio [24]: 1.8; selectivity ratio [26]: 18.3; selectivity ratio [27]: 4.7 |
| C=C(C)[C@@H]1CC[C@]2(C(=O)O)CC[C@]3(C)[C@H](CC[C@@H]4[C@@]5(C)CC[C@H]6OC(C)(C)OC[C@]6(C)[C@@H]5CC[C@]43C)[C@@H]12 | > 500 | > 500 | > 500 | > 500 | > 500 | > 500 | > 500 | > 500 | 420 | 32.4 | 656 | 10.2 | 58.2 | 84.6 | > 500 | > 500 | > 500 | 16.4 | 5 | 11.3 | selectivity ratio [21]: 39.9; selectivity ratio [28]: 13; selectivity ratio [26]: 41 |
| C=C(C)[C@@H]1CC[C@]2(CO)CC[C@]3(C)[C@H](CC[C@@H]4[C@@]5(C)CC[C@H](O)C(C)(C)[C@@H]5CC[C@]43C)[C@@H]12 [BETULIN] | > 500 | > 500 | > 500 | > 500 | > 500 | 162 | 137 | > 500 | > 500 | > 500 | > 500 | > 500 | > 500 | > 500 | > 500 | > 500 | > 500 | > 500 | – | – | – |
| C=C(C)[C@@H]1CC[C@]2(CO)CC[C@]3(C)[C@H](CC[C@@H]4[C@@]5(C)CCC(=O)C(C)(C)[C@@H]5CC[C@]43C)[C@@H]12 [BETULONE] | 136 | > 500 | > 500 | > 500 | > 500 | 102 | > 500 | 197 | > 500 | > 500 | > 500 | > 500 | > 500 | > 500 | 136 | > 500 | > 500 | > 500 | – | – | – |
| C=C(C)[C@@H]1CC[C@]2(C(=O)O)CC[C@]3(C)[C@H](CC[C@@H]4[C@@]5(C)CCC(=O)C(C)(C)[C@@H]5CC[C@]43C)[C@@H]12 [BETUNOLIC ACID] | > 500 | > 500 | > 500 | > 500 | > 500 | 139 | > 500 | 117 | > 500 | > 500 | > 500 | > 500 | > 500 | > 500 | 60.9 | > 500 | > 500 | > 500 | – | – | – |
| C=C(C)[C@@H]1CC[C@]2(C(=O)O)CC[C@]3(C)[C@H](CC[C@@H]4[C@@]5(C)CC[C@@H](O)C(C)(C)[C@@H]5CC[C@]43C)[C@@H]12 [EPIBETULINIC ACID] | 118 | 91.6 | 117 | 107 | > 500 | > 500 | > 500 | 113 | > 500 | > 500 | > 500 | > 500 | 117 | 154 | > 500 | 91.8 | > 500 | > 500 | 0.7 | 1 | selectivity ratio [19]: 1.2; selectivity ratio [29]: 0.9; selectivity ratio [27]: 0.9; selectivity ratio [30]: 1.3 |
| C=C(C)[C@@H]1CC[C@]2(C)CC[C@]3(C)[C@H](CC[C@@H]4[C@@]5(C)CCC(=O)C(C)(C)[C@@H]5CC[C@]43C)[C@@H]12 [LUPENONE] | > 500 | > 500 | > 500 | > 500 | > 500 | > 500 | > 500 | > 500 | > 500 | > 500 | > 500 | > 500 | > 500 | > 500 | > 500 | > 500 | > 500 | > 500 | – | – | – |
| CC1(C)CC[C@]2(C(=O)O)CC[C@]3(C)C(=CC[C@@H]4[C@@]5(C)CC[C@H](O)C(C)(C)[C@@H]5CC[C@]43C)[C@@H]2C1 [OLEANOLIC_ACID] | > 500 | > 500 | > 500 | > 500 | 134 | 65.6 | 124 | 109 | > 500 | > 500 | > 500 | > 500 | 110 | > 500 | 106 | 204 | > 500 | > 500 | – | – | – |
